High-throughput results from PubChem BioAssay.
SR-BI uptake up: enhances SR-BI lipid uptake from DiI-HDL; hit rate 0.096% among 320,000; activation, % at 12.5 µM; CHO ldlA[mSR-BI] cells, DiI-HDL uptake fluorescence, 3 h; 100 = double the neutral-control signal;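 active = mean replicate activation of at least 60% and every replicate at or above 60%; inconclusive = mean or all-replicate condition met, but not both; inactive = mean below 60% and not all replicates reaching 60%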
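Test system: SR-BI-overexpressing, LDLR-lacking CHO cells. Measured by: DiI fluorescence, bottom read. Medium: Ham's F12 with 0.5% BSA, HEPES 25 mM, pH 7.4. Timing: 3 h uptake period with compound, 37 °C.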
CAL PDZ FP-1: blocks peptide binding to human CAL PDZ domain | Q9HD26 | purified CAL PDZ, TMR-peptide fluorescence polarization, 1 h | inhibition, % at 20 µM | hit rate 0.02% among 330,000;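 active = highest replicate inhibition of at least 40%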
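Test system: tagged CAL PDZ domain / Buffer or medium: sodium phosphate/NaCl buffer pH 7.4 with TCEP, IgG, Thesit / Reagent: TMR-labelled reporter peptide T*-PRC34 bound in PDZ groove / Compound dosing: single point, 20 µM / Schedule: 1 h incubation at room temperature before polarization reading / Technique: fluorescence polarization (mP) / Benchmarks: unlabelled peptide, DMSO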
dFosB activator: mouse delta FosB homodimer activation; purified delta FosB, TAMRA-CDK5 oligo fluorescence polarization; percent of positive-control signal above neutral wells; P13346; activation, % at 25 µM; hit rate 0.99% among 340,000;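 active = mean activation above about 17%, with every replicate also reaching it, limit read from the data, passing the limit was not always enough; inconclusive = only one of the two conditions met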
CAL PDZ FP-2: inhibitors of human CAL PDZ peptide binding | hit rate 0.92% among 300,000 | Q9HD26 | purified CAL PDZ, TMR-peptide fluorescence polarization, 1 h | inhibition, % at 24.9 µM | AID 602252;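 active = mean inhibition of at least 30% with at least half of replicates also reaching 30%; inconclusive = no clear call, values can overlap the other calls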
SR-BI DiI inh: blocks mouse SR-BI lipid uptake from DiI-HDL. inhibition, % at 12.5 µM. ldlA[mSR-BI] CHO cells, DiI-HDL uptake fluorescence, 3 h. hit rate 0.96% among 320,000. Q61009. AID 488896;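 active = mean replicate inhibition of at least 70% and a set share of replicates each scoring 70 or more; inconclusive = meets just one of the two criteria; inactive = fails both criteria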
Target sequence (Q61009 whole entry, looked up): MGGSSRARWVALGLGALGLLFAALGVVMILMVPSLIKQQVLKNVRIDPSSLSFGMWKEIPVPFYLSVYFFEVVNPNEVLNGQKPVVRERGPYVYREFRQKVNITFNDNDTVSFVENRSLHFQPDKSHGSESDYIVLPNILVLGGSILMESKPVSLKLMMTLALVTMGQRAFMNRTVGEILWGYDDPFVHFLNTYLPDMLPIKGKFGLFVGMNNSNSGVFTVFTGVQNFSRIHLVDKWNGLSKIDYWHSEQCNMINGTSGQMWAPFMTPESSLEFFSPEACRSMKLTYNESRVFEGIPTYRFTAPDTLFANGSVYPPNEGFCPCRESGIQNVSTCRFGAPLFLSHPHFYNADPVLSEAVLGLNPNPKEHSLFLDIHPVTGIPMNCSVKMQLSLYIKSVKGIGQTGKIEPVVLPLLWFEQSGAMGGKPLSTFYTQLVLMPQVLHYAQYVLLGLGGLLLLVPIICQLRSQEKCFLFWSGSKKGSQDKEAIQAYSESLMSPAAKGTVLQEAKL
DiI quencher: DiI fluorescence quenching in cell-free counter-screen | cell-free DiI-HDL fluorescence quenching, 30 min | hit rate 20% among 470 | AID 540326 | AC50, µM (top dose mostly 35 µM) | shares compounds with SR-BI DiI inh;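 active = quenching, a falling signal, with AC50 below a set limit tied to the top valid dose, actives reach about 32 µM in these data; inconclusive = no clear call, values can overlap the other calls; inactive = rising signal, and the rest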
Each line names hits and unclear results; the compound was inactive in the other large screens (follow-up assays come after a bar, where shown). An excerpt weighted towards active compounds, which were near 2.8% of everything screened.

Cc1nn(Cc2ccccc2)c(Cl)c1C(=O)NCCc1ccccc1	none
CCCCCCCNC(=O)C1(CC2CC(c3ccc(Cl)cc3)=NO2)CCN(C(=O)CCCCCBr)CC1 (stereo not drawn)	none
COc1ccc(NC(=O)COC(=O)CCC2CCCCC2)cc1	none
CC(C)(C)OC(=O)N1CCC(C(=O)N[C@@H](Cc2c[nH]c3ccccc23)C(=O)O)CC1	none (no result: CAL PDZ FP-1)
Cc1sc(NC(=O)c2cccc([N+](=O)[O-])c2)c(C(N)=O)c1-c1ccc(C(C)(C)C)cc1	SR-BI DiI inh 77 | DiI quencher inactive
COCCOC(=O)c1[nH]c2c(c1C)C(=O)CC(c1ccco1)C2 (stereo not drawn)	SR-BI DiI inh inconclusive (no result: CAL PDZ FP-2) | DiI quencher inactive
CS(=O)(=O)N1CCN(c2ccccc2NC(=O)c2cc(Br)ccc2Cl)CC1	none
C/C(=C\c1ccccc1)C(=O)Nc1ccc(Cl)cn1	none (no result: CAL PDZ FP-2)
COC(=O)c1[nH]c2c(c1C)C(=O)CC(c1cccs1)C2 (stereo not drawn)	SR-BI DiI inh 82 | DiI quencher inactive
COC(=O)/C=C/c1ccc2c(c1)S(=O)(=O)N(c1cccc(OC)c1)[C@H]2CC(=O)OC	SR-BI DiI inh 87 | DiI quencher inactive
CCCCc1nnc(NC(=O)c2ccc(OCc3c(C)noc3C)cc2)s1	SR-BI DiI inh 75 | DiI quencher inactive
O=C(Nc1nc(-c2ccccc2)cs1)c1ccc2c(c1)S(=O)(=O)c1ccccc1C2=O	none
Cc1ccc(NS(=O)(=O)c2ccc(-c3coc(C)n3)cc2)c(Br)c1	none
CC(=O)Nc1cc(NC(C)=O)cc(C(=O)OCC(=O)N(c2ccccc2)C2CCS(=O)(=O)C2)c1 (stereo not drawn)	none | DiI quencher inactive
COc1cccc(/C=C/C(=O)OCC(=O)c2ccc3c(c2)NC(=O)CO3)c1OC	none
Cc1nn(Cc2ccccc2)c(C)c1NC(=O)c1cc2nc(-c3ccco3)cc(C(F)(F)F)n2n1	SR-BI DiI inh 83 | DiI quencher inactive
COc1cc(OC)cc(C(=O)N[C@H](C(=O)Nc2nc(-c3ccc(F)c(F)c3)cs2)C(C)C)c1	SR-BI DiI inh 84 | DiI quencher inactive
Cc1cc(SC(C)C(=O)Nc2ncc(Cl)cc2Cl)nc2ccccc12 (stereo not drawn)	SR-BI DiI inh 72 | DiI quencher inactive
CCc1cc(CNC(=O)C2CCC(=O)N(CCc3cccc(F)c3)C2)on1 (stereo not drawn)	none (no result: CAL PDZ FP-2) | DiI quencher inactive
O=C(Nc1ccccc1)c1ccc2c(c1)CCN2S(=O)(=O)c1ccccc1	SR-BI DiI inh 76 (no result: CAL PDZ FP-2) | DiI quencher inactive
Oc1ccc(/C=C/c2nc(-c3ccccc3O)n(-c3ccccc3)n2)cc1	SR-BI DiI inh 74 (no result: CAL PDZ FP-2) | DiI quencher 20µM
Cc1cccc(Nc2ccccc2C(=O)OCC(=O)N(C)C2CCS(=O)(=O)C2)c1C (stereo not drawn)	SR-BI DiI inh 73 | DiI quencher inactive
Cc1ccc(C(=O)NC2CCCCNC2=O)cc1 (stereo not drawn)	none
COc1ccccc1NC(=O)CN1CCN(CC(=O)Nc2ccc(OCc3ccccc3)cc2)CC1	none | DiI quencher inactive
NC(=O)c1cc(-c2ccccc2)sc1NC(=O)CN1CCCCC1	SR-BI DiI inh 73 | DiI quencher inactive
Cc1c(C(=O)OCc2ccccc2)[nH]c2c1C(=O)CC(c1ccco1)C2 (stereo not drawn)	SR-BI DiI inh 84 (no result: CAL PDZ FP-2) | DiI quencher inactive
COc1ccc(CNC(=O)C(c2ccc(C)cc2)N(Cc2cccs2)C(=O)c2ccc3c(c2)OCCO3)cc1 (stereo not drawn)	none | DiI quencher inactive
Cc1cc(=O)oc2cc(NC(=O)C(C)Oc3cccc(Cl)c3)ccc12 (stereo not drawn)	none
Cc1cc(C)c2nc(N(CCCN(C)C)C(=O)C3=COCCO3)sc2c1	none
Cc1ccc(-c2nnc(N3CCC(C)CC3)c3ccccc23)cc1C	SR-BI DiI inh 92 | DiI quencher inactive
Cn1nc(-c2ccc(Cl)cc2)c2cc(C(=O)NCCCN3CCOCC3)sc21	SR-BI DiI inh 72 | DiI quencher inactive
O=C(NCCn1cc(SCC(=O)N2CCOCC2)c2ccccc21)c1c(F)cccc1F	none | DiI quencher inactive
CC1CCN(S(=O)(=O)c2ccc(NC(=O)Cn3nnc(-c4ccccc4)n3)cc2)CC1	dFosB activator inconclusive
COc1ccccc1CCc1nnc(CCC(=O)N(C)Cc2cccc3cnccc23)o1	SR-BI DiI inh 75 | DiI quencher inactive
CC(Sc1nc2cc([N+](=O)[O-])ccc2n1-c1ccc(F)cc1)C(=O)NCc1ccc2c(c1)OCO2 (stereo not drawn)	SR-BI DiI inh 82 | DiI quencher inactive
c1ccc(CCNc2nc(-c3ccncc3)nc3ccccc23)cc1	SR-BI DiI inh inconclusive | DiI quencher inactive
CCOC(=O)C1CCN(C(=O)Cn2cnc3sc(C)c(S(=O)(=O)N4CCC(C)CC4)c3c2=O)CC1	SR-BI DiI inh inconclusive | DiI quencher inactive
N#Cc1ccc(C(=O)N2CCC3CC2c2cc(-c4ccc(F)cc4)ccc23)cc1 (stereo not drawn)	none | DiI quencher inactive
CCN(C(=O)COC(=O)c1c(C)c(-c2ccccc2)nc2ccccc12)C1CCS(=O)(=O)C1 (stereo not drawn)	SR-BI DiI inh 75 | DiI quencher inactive
N#CCCN(C(=O)COC(=O)CCc1c[nH]c2ccccc12)c1ccccc1	none (no result: CAL PDZ FP-2) | DiI quencher inactive
O=C(CN1CCN(Cc2ccccc2)CC1)NC(=O)NC1CCCCC1	none
CCn1c(=O)c2cc(C(=O)NC(C)C)sc2c2ccccc21	none
O=C(Cn1cnc2c(nnn2-c2cccc(F)c2)c1=O)Nc1ccc2c(c1)OCCO2	dFosB activator inconclusive
O=C(CN1C(=O)C2CC=CCC2C1=O)Nc1nnc(C2CC2)s1 (stereo not drawn)	none
Cc1ccc(S(=O)(=O)N2CCC(C(=O)NNC(=O)c3cccnc3)CC2)cc1	none | DiI quencher inactive
O=C(Cn1ncc(Cl)c(Cl)c1=O)c1ccc(Cl)cc1	none
Cc1cc(=O)oc2c3c(cc(OCC(=O)NCC(=O)O)c12)OC(C)(C)CC3	none
CS(=O)(=O)N1CCc2cc(C(=O)Nc3cccc([N+](=O)[O-])c3)ccc21	none | DiI quencher inactive
O=C(Nc1ccccc1-c1ccccc1)c1ccc(=O)[nH]n1	none (no result: CAL PDZ FP-2)
c1ccc(Nc2nc(-c3ccncc3)nc3ccccc23)cc1	none (no result: CAL PDZ FP-2)
O=C(NC1CC1)c1ccc(CN(c2ccccc2)S(=O)(=O)c2ccccc2)cc1	SR-BI DiI inh inconclusive | DiI quencher inactive
